Assay results from ChEMBL document CHEMBL1143620, “Discovery of diphenyloxazole and Ndelta-Z-ornithine derivatives as highly potent and selective human prostaglandin EP(4) receptor antagonists” (J Med Chem, 2005).

Key:
[1] = target: Prostaglandin E2 receptor EP4 subtype (Homo sapiens, UniProt P35408); assay: Inhibition of [3H]PGE-2 binding to human prostanoid EP4 receptor
[2] = Clearance in dog after iv administration (n=2-3); format: ADME, organism-based, Canis lupus familiaris; details: in vivo
[3] = target: T1, Prostaglandin D2 receptor (Homo sapiens, UniProt Q13258); assay: Inhibition of [3H]PGD-2 binding to human prostanoid DP receptor
T1 sequence (Q13258 whole entry): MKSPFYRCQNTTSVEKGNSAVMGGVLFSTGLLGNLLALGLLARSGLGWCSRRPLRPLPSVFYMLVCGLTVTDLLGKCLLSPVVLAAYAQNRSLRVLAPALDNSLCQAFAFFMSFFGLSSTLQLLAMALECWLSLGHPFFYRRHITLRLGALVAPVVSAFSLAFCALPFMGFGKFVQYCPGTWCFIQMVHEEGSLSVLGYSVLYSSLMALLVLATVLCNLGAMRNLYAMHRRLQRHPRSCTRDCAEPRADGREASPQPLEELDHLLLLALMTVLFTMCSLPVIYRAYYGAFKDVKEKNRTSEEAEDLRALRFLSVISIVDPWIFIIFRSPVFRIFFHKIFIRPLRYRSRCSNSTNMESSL

[4] = target: Prostaglandin F2-alpha receptor (Homo sapiens, UniProt P43088); assay: Inhibition of [3H]PGF-2 binding to human prostanoid FP receptor
[5] = target: T2, Prostaglandin E2 receptor EP1 subtype (Homo sapiens, UniProt P34995); assay: Inhibition of [3H]-PGE-2 binding to human prostanoid EP1 receptor
T2 sequence (P34995 whole entry): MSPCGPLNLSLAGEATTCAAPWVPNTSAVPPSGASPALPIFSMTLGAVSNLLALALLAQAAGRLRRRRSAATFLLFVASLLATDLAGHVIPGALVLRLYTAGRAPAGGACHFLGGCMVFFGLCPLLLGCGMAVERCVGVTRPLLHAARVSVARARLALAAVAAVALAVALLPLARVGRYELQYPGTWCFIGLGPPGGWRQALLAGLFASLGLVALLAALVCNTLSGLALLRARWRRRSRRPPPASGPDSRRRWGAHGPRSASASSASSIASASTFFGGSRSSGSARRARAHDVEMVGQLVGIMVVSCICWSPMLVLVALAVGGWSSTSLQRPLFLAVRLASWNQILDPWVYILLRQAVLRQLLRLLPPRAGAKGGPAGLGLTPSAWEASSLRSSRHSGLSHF

[6] = target: Prostaglandin E2 receptor EP2 subtype (Homo sapiens, UniProt P43116); assay: Inhibition of [3H]PGE-2 binding to human prostanoid EP2 receptor
[7] = target: T3, Prostaglandin E2 receptor EP3 subtype (Homo sapiens, UniProt P43115); assay: Inhibition of [3H]PGE-2 binding to human prostanoid EP3 receptor
T3 sequence (P43115 whole entry): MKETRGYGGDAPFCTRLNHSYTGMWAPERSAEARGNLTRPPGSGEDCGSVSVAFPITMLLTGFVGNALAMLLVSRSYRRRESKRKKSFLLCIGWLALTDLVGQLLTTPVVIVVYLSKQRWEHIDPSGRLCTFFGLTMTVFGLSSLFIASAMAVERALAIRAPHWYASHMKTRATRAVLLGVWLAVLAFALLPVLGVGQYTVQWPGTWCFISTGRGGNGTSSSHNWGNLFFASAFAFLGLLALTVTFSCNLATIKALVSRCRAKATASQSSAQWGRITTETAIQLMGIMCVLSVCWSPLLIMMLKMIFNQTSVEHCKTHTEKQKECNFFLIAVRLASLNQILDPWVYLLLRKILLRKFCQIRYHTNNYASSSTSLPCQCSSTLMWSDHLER

Prostacyclin receptor = Prostacyclin receptor (Homo sapiens, UniProt P43119); assay: Inhibition of [3H]iloprost binding to human prostanoid IP receptor
Thromboxane A2 receptor = target: T4, Thromboxane A2 receptor (Homo sapiens, UniProt P21731); assay: Inhibition of [3H]SQ-29,548 binding to human prostanoid TP receptor
T4 sequence (P21731 whole entry): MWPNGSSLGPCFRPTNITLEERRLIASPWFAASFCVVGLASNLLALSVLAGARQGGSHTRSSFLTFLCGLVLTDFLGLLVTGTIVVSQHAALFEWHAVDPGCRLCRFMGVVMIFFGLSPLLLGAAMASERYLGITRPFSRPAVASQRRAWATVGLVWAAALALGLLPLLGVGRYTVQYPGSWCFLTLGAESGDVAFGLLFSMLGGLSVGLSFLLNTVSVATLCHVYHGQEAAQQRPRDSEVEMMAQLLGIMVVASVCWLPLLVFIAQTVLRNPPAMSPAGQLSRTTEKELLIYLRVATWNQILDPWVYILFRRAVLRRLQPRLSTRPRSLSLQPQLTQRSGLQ

[8] = Maximal plasma concentration in rats after 10 mg/kg oral dose n=3; format: ADME, organism-based; set-up: dose 10 mg/kg, route oral; details: rat
[9] = Maximal plasma concentration in dogs after 0.1 mg/kg oral dose, n=3; format: ADME, organism-based, Canis lupus familiaris; set-up: dose 0.1 mg/kg, route oral; details: dog
Method in brief: (§1)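 Single oral doses, n = 3 animals per dose. Peak plasma level reported in ng/mL, with oral bioavailability given as F (%). Values are mean ± SE.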

[10] = Half life in rat after iv administration (n=2-3); format: ADME, organism-based; details: in vivo
[11] = Clearance in rat after iv administration (n=2-3); format: ADME, organism-based; details: in vivo
[12] = Bioavailability in rat (dose 10 mg/kg p.o.); format: ADME, organism-based; details: in vivo, po
[13] = Bioavailability in dog at 0.10 mg/kg after po administration (n=3); format: ADME, organism-based, Canis lupus familiaris; details: in vivo, 0.1 mg/kg; method in brief: as §1
[14] = Half life in dog after iv administration (n=2-3); format: ADME, organism-based, Canis lupus familiaris; details: in vivo
[15] = Bioavailability in dog at 3.2 mg/kg after po administration (n=3); format: ADME, organism-based, Canis lupus familiaris; details: in vivo; method in brief: as §1
[16] = target: Prostaglandin E2 receptor EP4 subtype (Rattus norvegicus, UniProt P43114); assay: Inhibition of rat prostanoid EP4 receptor
[17] = Maximal plasma concentration in dogs after 3.2 mg/kg oral dose, n=3; format: ADME, organism-based, Canis lupus familiaris; set-up: dose 3.2 mg/kg, route oral; details: dog; method in brief: as §1
[18] = Maximal plasma concentration in dogs after 0.32 mg/kg oral dose, n=3; format: ADME, organism-based, Canis lupus familiaris; set-up: dose 0.32 mg/kg, route oral; details: dog; method in brief: as §1
[19] = Bioavailability in dog at 0.32 mg/kg after po administration (n=3); format: ADME, organism-based, Canis lupus familiaris; details: in vivo; method in brief: as §1
[20] = Bioavailability in rat at 0.32 mg/kg after po administration (n=3); format: ADME, organism-based; details: in vivo

Sequence of Prostaglandin F2-alpha receptor (P43088 whole entry): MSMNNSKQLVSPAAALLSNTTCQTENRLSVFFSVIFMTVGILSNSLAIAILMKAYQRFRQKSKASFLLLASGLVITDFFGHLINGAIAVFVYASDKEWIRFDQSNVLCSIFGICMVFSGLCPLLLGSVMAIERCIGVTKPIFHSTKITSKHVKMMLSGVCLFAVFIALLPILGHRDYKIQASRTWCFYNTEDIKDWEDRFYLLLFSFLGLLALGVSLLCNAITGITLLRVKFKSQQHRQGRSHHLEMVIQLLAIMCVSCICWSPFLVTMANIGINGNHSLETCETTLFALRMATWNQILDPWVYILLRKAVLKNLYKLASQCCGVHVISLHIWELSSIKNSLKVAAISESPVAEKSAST
Sequence of Prostacyclin receptor (P43119 whole entry): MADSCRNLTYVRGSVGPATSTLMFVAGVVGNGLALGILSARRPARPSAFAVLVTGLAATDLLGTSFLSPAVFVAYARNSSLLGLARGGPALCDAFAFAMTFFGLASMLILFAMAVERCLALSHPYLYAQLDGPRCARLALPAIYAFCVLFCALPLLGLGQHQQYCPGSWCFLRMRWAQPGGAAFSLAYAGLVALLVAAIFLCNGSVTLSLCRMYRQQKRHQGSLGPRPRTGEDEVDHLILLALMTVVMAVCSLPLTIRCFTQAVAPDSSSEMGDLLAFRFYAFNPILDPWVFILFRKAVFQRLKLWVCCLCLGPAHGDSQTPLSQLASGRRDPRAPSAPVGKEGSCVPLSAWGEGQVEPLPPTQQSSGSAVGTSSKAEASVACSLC
Sequence of Prostaglandin E2 receptor EP2 subtype (P43116 whole entry): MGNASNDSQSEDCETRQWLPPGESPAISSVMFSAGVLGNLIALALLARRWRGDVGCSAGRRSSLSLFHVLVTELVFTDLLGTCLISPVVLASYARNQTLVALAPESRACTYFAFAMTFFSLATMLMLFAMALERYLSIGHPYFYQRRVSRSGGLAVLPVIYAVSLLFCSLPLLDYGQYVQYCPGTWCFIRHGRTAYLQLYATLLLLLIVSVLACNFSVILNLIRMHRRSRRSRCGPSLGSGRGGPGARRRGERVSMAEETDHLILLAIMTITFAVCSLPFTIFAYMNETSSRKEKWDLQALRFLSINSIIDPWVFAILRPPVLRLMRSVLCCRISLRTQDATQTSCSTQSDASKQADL
Sequence of Prostaglandin E2 receptor EP4 subtype (Homo sapiens, UniProt P35408) (P35408 whole entry): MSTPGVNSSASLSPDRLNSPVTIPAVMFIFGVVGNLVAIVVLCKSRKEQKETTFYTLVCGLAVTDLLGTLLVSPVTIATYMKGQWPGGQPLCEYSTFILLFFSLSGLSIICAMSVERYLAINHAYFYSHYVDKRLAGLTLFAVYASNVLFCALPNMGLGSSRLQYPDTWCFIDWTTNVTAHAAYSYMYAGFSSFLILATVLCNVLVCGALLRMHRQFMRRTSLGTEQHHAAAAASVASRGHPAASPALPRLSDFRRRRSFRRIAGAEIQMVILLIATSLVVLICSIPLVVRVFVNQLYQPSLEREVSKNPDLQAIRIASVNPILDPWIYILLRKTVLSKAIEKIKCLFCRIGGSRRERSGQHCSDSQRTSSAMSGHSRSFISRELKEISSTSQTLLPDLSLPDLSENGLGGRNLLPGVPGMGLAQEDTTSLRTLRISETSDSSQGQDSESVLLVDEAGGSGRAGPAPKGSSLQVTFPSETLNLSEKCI
Sequence of Prostaglandin E2 receptor EP4 subtype (Rattus norvegicus, UniProt P43114) (P43114 whole entry): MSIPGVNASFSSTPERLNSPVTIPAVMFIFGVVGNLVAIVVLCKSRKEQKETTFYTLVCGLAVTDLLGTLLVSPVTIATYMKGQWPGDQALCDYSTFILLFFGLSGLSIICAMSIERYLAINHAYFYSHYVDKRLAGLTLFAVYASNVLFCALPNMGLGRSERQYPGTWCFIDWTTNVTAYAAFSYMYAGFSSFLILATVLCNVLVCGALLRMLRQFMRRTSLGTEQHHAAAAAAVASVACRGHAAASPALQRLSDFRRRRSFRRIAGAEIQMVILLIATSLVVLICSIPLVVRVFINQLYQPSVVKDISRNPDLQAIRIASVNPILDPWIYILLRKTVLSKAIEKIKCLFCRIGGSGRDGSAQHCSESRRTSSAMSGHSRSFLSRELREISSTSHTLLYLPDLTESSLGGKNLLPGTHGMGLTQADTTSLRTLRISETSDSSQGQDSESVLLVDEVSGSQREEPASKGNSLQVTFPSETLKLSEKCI

| Ki [1] [µM] | clearance [2] [L/h/kg] | Ki [3] [µM] | Ki [4] [µM] | Ki [5] [µM] | Ki [6] [µM] | Ki [7] [µM] | Ki (Prostacyclin receptor) [µM] | Ki (Thromboxane A2 receptor) [µM] | half-life [10] [h] | half-life [14] [h] | SMILES | also measured |
| --- | --- | --- | --- | --- | --- | --- | --- | --- | --- | --- | --- | --- |
| 0.24 |  |  |  |  |  |  |  |  |  |  | O=C(O)CCCCCNC(=O)[C@@H](CCCCNC(=O)OCc1ccccc1)NC(=O)c1cc2ccccc2o1 |  |
| 0.0055 | 0.0312 | > 3 | > 3 | 2.5 | > 3 | > 3 | 0.61 | > 3 | 4 | 5.5 | O=C(O)c1cccc(C[C@@H]2CCCC=C2c2nc(-c3ccccc3)c(-c3ccccc3)o2)c1 | Cmax [8]: 9.1 µg/mL; Cmax [9]: 0.0573 µg/mL; clearance [11]: 0.672 L/h/kg; bioavailability [12]: 99%; bioavailability [13]: 25% |
| 0.043 |  | > 1 | > 1 | > 1 | > 1 | > 1 | > 1 | > 1 |  |  | O=C(NCCC[C@H](NC(=O)c1cc2ccccc2[nH]1)C(=O)N[C@@H](Cc1ccccc1)C(=O)O)OCc1ccccc1 |  |
| 0.05 |  |  |  |  |  |  | 0.17 |  |  |  | O=C(O)Cc1cccc(C[C@@H]2CCCC=C2c2nc(-c3ccccc3)c(-c3ccccc3)o2)c1 |  |
| 0.0084 |  |  |  |  |  |  |  |  |  |  | O=C(O)CCCCCNC(=O)[C@H](CCCCNC(=O)OCc1ccccc1)NC(=O)c1cc2ccccc2o1 |  |
| 0.0003 | 0.0312 | > 3 | > 3 | > 3 | > 3 | > 3 | > 3 | > 3 | 4.4 | 5.5 | O=C(NS(=O)(=O)Cc1ccccc1)c1cccc(C[C@@H]2CCCC=C2c2nc(-c3ccccc3)c(-c3ccccc3)o2)c1 | bioavailability [15]: 97%; Ki [16]: 0.00074 µM; Cmax [8]: 2.1 µg/mL; Cmax [17]: 8.2 µg/mL; clearance [11]: 0.612 L/h/kg; bioavailability [12]: 51% |
| 1.02 | 0.0954 |  |  |  |  | > 1 |  |  | 6.6 | 3 | O=C([O-])COc1cccc(C[C@@H]2CCCC=C2c2nc(-c3ccccc3)c(-c3ccccc3)o2)c1.[Na+] | Cmax [18]: 0.592 µg/mL; Cl [11]: 1.06 L/h/kg; bioavailability [19]: 72%; bioavailability [20]: 50% |
| 0.00068 |  | > 1 | > 1 | > 3 | > 3 | > 3 | > 3 | > 1 |  |  | O=C(NOCc1ccccc1)c1cccc(C[C@@H]2CCCC=C2c2nc(-c3ccccc3)c(-c3ccccc3)o2)c1 |  |
| 0.00091 |  | > 10 | > 10 | > 10 | > 10 | > 10 | > 10 | > 10 |  |  | O=C(O)CCCCCNC(=O)[C@H](CCCNC(=O)OCc1ccccc1)NC(=O)c1cc2ccccc2o1 | Ki [16]: 0.0051 µM |
| 0.08 |  |  |  |  |  |  |  |  |  |  | CN(Cc1ccccc1)C(=O)[C@H](Cc1ccccc1)NC(=O)[C@H](CCCNC(=O)OCc1ccccc1)NC(=O)c1cc2ccccc2[nH]1 |  |
